# AI-2 QS mod: Vibrio harveyi AI-2 quorum sensing modulation; Vibrio harveyi JMH597 AI-2 luminescence/OD600 ratio, 9 h; hits give low values; strain lacks LuxN and CqsS sensors; 0 = neutral-control median; activity change, % at 7.5 µM; 0.4% of 300,000 active; in the data active = activity change below about -75%, passing the limit was not always enough; inconclusive = no clear call, values can overlap the other calls;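 note: luminescence divided by OD600 gain over 9 h not by final OD600 alone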
# HSF1 inh: HSF1 inhibition | 0.77% of 300,000 active | NIH3T3-HGL HSE-luciferase, MG132-induced, luminescence 8 h; hits give low values | activity change, negative = inhibition, % at 7.5 µM (by protocol) | AID 2098;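 active = more than half of replicate wells show activity change below -50%, luminescence cut by over half; inconclusive = some wells, but at most half, below -50%; inactive = no replicate well below -50%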;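 note: luciferase reports HSF-1 transcriptional activity via heat shock element; 0% = median of DMSO wells and -100% = zero luminescence signal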
# ALR H2O2 inh: blocks human ALR sulfhydryl oxidase activity; purified ALR, DTT oxidation, H2O2 HRP-luminol luminescence; inhibition, % (concentration not given with the values); 3.8% of 290,000 active; AID 485317;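 active = mean replicate inhibition above about 79%, with every replicate also reaching it, limit read from the data; inconclusive = only one of the two criteria met; inactive = mean below limit and not every replicate reaching it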
# Target sequence (P55789 whole entry, looked up): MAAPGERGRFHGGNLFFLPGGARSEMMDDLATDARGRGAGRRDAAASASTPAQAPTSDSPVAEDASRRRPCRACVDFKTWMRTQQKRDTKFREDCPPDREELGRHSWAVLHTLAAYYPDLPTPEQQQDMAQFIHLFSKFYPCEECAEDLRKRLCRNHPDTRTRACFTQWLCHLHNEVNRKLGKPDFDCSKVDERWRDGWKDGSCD
# HSF1 activator: increases HSF-1 driven luciferase reporter signal | 1.7% of 300,000 active | activation, % at 9 µM | NIH3T3-HGL HSF-1 luciferase reporter, MG132, 8 h; 100% = twice DMSO control signal;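 active = mean replicate activation of at least 50% with a set share of replicates each reaching 50%; inconclusive = only one of those two conditions met; inactive = mean below 50% and too few replicates reaching it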;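 note: 0% = median of the neutral control wells and 100% = twice that signal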
# HCV core dimer: blocks dimerization of HCV core protein | TR-FRET GST/Flag-core106 dimerization, 1536-well | inhibition, % at 5 µM | 0.33% of 300,000 active;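 active = inhibition above the mean of all tested compounds plus 3 SD, set per screening campaign, cut at about 45% in these data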
#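 Material: GST/Flag-tagged HCV core106 proteins. Incubation: 4 h, 22.5 °C incubation. Read-out basis: inhibition (%) from 671 over 617 nm ratio. Measured by: TR-FRET, excitation 340 nm, emission 617 and 671 nm.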
# PHOSPHO1 block: PHOSPHO1 (human) inhibition. recombinant PHOSPHO1, absorbance phosphatase assay. inhibition, % at 13.3 µM. 1.1% of 290,000 active. AID 1565; in the data active = inhibition above about 60%
# Target sequence (Q8TCT1 whole entry, looked up): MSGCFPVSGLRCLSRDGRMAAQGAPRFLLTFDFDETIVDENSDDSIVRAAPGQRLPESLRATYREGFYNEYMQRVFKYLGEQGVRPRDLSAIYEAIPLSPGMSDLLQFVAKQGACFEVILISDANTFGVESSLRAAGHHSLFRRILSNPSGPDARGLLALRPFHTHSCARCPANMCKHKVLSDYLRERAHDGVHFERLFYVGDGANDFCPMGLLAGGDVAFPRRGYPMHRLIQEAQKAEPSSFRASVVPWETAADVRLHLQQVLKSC
# Numbers without * were called inactive; ? = inconclusive; nt = no result shown. Only some compounds are listed: those with a hit (about 6.8% of all), similar ones and a draw of the others.
SMILES,AI-2 QS mod,HSF1 inh,ALR H2O2 inh,HSF1 activator,HCV core dimer,PHOSPHO1 block
Cc1nc2ccccn2c1C(=O)/C=C/c1ccc(F)cc1,15,175,64,200*,7,31
CC(C)Oc1ccc(CNC(=O)c2ccc3c(c2)N(C)CCS3)cc1,36,21,12,44,2,7
Cc1cccc(Cn2nnc3ccccc32)c1O,-3,5,90*,20,-8,nt
O=C(c1cc(-c2cccc(Cl)c2)nc2ccccc12)N1CCCC1,9,0,-16,-6,-10,62*
COc1ccc(/C=N/NC(=O)c2cc(C3CC3)[nH]n2)cc1OC,37,0,nt,-5,-2,33
O=C(c1ccccc1)c1cc2ccccc2o1,3,31,-4,54*,-2,6
COCCn1c(C)cc(C(=O)COC(=O)c2ccc([N+](=O)[O-])o2)c1C,35,-5,-21,-17,-1,32
O=C(CO/N=C/c1ccc(Cl)cc1Cl)NNC(=O)c1ccc(Cl)cc1Cl,-88*,0,-6,25,-4,18
Cc1ccc(N(CC(=O)NCc2ccc(F)cc2)S(=O)(=O)c2cccs2)cc1,-2,10,-3,15,-3,2
COc1cccc(NC(=O)CN(C)C(=O)CNC(=O)c2ccc3ccccc3c2)c1,43,7,3,7,2,nt
CCn1c(CC(=O)Nc2ccccc2C)nnc1SCC(=O)NC1CCCC1,-2,-1,0,-10,-27,28
Cc1ccccc1NC(=O)c1ccc2nc(N3CCOCC3)sc2c1,7,-4,nt,-12,-7,36
Cc1cccnc1Nc1ncnc(N)c1[N+](=O)[O-],1,-6,-3,-2,-1,61*
CCN(CC)S(=O)(=O)c1ccc2c(c1)nc(SCC(=O)N(C)C1CCS(=O)(=O)C1)n2CC (configuration not stated),4,-7,-5,-12,-8,nt
CC(C)c1ccc(-c2nn(-c3ccccc3)cc2C2C(C#N)=C(N)OC3=C2C(=O)CC(C)(C)C3)cc1 (configuration not stated),30,22,-1,22,48*,24
C#CCN(Cc1ccco1)C(=O)c1ccc(OC2CCN(Cc3ccccn3)CC2)cc1,22,-6,0,-8,4,-16
Clc1cc(Cl)c2nc(N3CCOCC3)sc2c1,33,20,-6,34,2,5
C=CCOc1c(Br)cc(CNn2c(C)n[nH]c2=S)cc1OCC,20,-1,7,24,-8,-115
CC(=O)Oc1oc(-c2ccccc2)nc1C=Nc1ccccc1,48,3,50,17,-4,-93
CCN(CC)CCn1c(=S)[nH]c2cc(C(=O)N3CC(C)CC(C)C3)ccc2c1=O (configuration not stated),28,4,25,-2,-3,13
COc1ccc(CNc2ccc(C)cc2)cc1Br,-62,-10,nt,-8,2,8
Cn1c(SCC(=O)c2ccccc2)nnc1-c1cccc(N)c1,8,4,17,1,3,31
C=C(C)Cn1c(SCC(=O)O)nnc1-c1ccc(OC)cc1,21,17,8,59*,-6,23
Cc1cc(NC(=O)c2ccccc2)c(Cl)cc1N,5,40,nt,?,nt,1
CC1(C)CCc2cc(-c3ccnc(=S)[nH]3)ccc2O1,12,-42,100*,-43,-4,-41
SMILES,AI-2 QS mod,HSF1 inh,ALR H2O2 inh,HSF1 activator,HCV core dimer,PHOSPHO1 block
CC(=O)NC1=C(NC2CCS(=O)(=O)C2)C(=O)c2ccccc2C1=O (configuration not stated),-2,12,-18,27,-7,6
Nc1cc(=O)[nH]c(SCC(=O)Nc2ccc3c(c2)CCC3)n1,12,0,90*,-10,3,32
COc1ccccc1-c1cc(C(F)(F)F)n2ncc(C(=O)N3CCc4ccccc4C3)c2n1,18,0,-2,10,3,48
CCC(C)[C@H](NC(=O)C1CC(=O)N(c2ccc3c(c2)OCO3)C1)C(=O)NC1CCCCC1 (some centres not stated),32,0,-53,3,9,-34
O=C(COC(=O)c1cn(-c2ccccc2)nc1-c1cccs1)NC1CC1,22,10,-2,-5,1,65*
Cc1ccc(Oc2ccc(S(=O)(=O)Nc3ccc(C(=O)O)cc3)cc2)cc1,nt,nt,98*,nt,nt,nt
CCC(c1nnnn1C1CCCC1)N1CCN(c2ccccc2)CC1 (configuration not stated),4,0,99*,18,0,34
CCOC(=O)/C(=C/c1ccc(OC(=O)c2ccncc2)cc1)C(C)=O,47,16,60,14,-1,13
CC(C)c1ccc(NC2CCCN(C(=O)c3cc(C(C)C)nc(N)n3)C2)cc1 (configuration not stated),-6,-3,97*,-5,0,29
Cc1ccc(S(=O)(=O)NNC(=O)Nc2ccc([N+](=O)[O-])cc2)c(C)c1,15,-9,-6,6,0,18
CC1CCC(C(C)C)C(OCC(O)C[N+]2(C)CCCCC2)C1 (configuration not stated),-1,-4,99*,-14,1,5
Cc1ccc(NC(=O)CCS(=O)(=O)c2cc3[nH]c(=O)c(=O)[nH]c3cc2C)cc1,16,-6,1,-22,7,27
O=C1/C(=C/c2cccnc2)SC(=S)N1Nc1ccccc1,17,-4,92*,-7,-3,-6
CC(C)Cn1c(N)c(/C=N/NC(=O)c2ccc(Cl)cc2)c(=O)n(C)c1=O,0,5,0,-6,0,40
O=C(CN1C(=O)NC(CCc2ccccc2)C1=O)Nc1cccc(Br)c1 (configuration not stated),nt,nt,-4,nt,nt,nt
O=[N+]([O-])c1ccc2nc(-c3ccccc3)oc2c1,9,24,-15,62*,-1,42
CSc1ncccc1C(=O)OCC(=O)c1ccccc1Br,20,7,4,54*,-3,28
CSCCC(NC(=O)c1ccccc1Cl)C(=O)N1CCN(C(c2ccccc2)c2ccccc2)CC1 (configuration not stated),13,-2,-6,11,13,-4

# Bioassay records deposited in PubChem by several laboratories.
